Data taken from ChEMBL document CHEMBL3045866, “A novel family of insect-selective peptide neurotoxins targeting insect large-conductance calcium-activated K+ channels isolated from the venom of the theraphosid spider Eucratoscelus constrictus” (Mol Pharmacol, 2011).
Calls of active or inactive are those of the source. No cut-off for these calls is given here.

Experiments:
[1] = target: Voltage-gated sodium channel Nav1 alpha subunit (Periplaneta americana) (UniProt D0E0C1); test: Inhibition of Nav channel in Periplaneta americana (American cockroach) DUM neurons assessed as effect on voltage-dependent activation at 330 nM measured at holding potential -90 mV depolarised to +70 mV with 10 mV increments for 10 min by whole cell patch clamp assay
Method in brief: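 Whole-cell voltage clamp of TTX-sensitive Na+ current in DUM neurons isolated from adult cockroaches and kept no longer than 24 h at 30°C. Bath (mM): NaCl 80, CsCl 5, CaCl2 1.8, TEA-Cl 50, 4-AP 5, HEPES 10, NiCl2 0.1, CdCl2 1, pH 7.4. Vh -90 mV; test pulse to -10 mV, or steps to +70 mV in 10-mV increments at 0.1 Hz. P-P/4 leak subtraction; 20–23°C.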

[2] = tested on: Mus musculus; test: Neurotoxicity against Mus musculus C57BL/6 (mouse) assessed as extension of leg at 500 pmol, icv; type: toxicity, organism-based; conditions: in vivo, icv_or_intrathecal
Method in brief: (§1)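 Female C57BL/6 mice (~20 g) lightly anesthetized with diethylether. 5 µl of sample in BSA solution injected into the left cerebral ventricle. Posture, behavior and neurotoxic signs observed; n = 2.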

[3] = target: Voltage-dependent calcium channel alpha-1 subunit (Blattella germanica) (UniProt O18323); test: Inhibition of mid-low voltage activated Cav channel in Periplaneta americana (American cockroach) DUM neurons assessed as effect on voltage-dependent activation at 330 nM measured at holding potential -90 mV depolarized to +70 mV with 10 mV increments after 10 min by whole cell patch clamp assay
Method in brief: (§2)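 Ba2+ currents through M-LVA and HVA Cav channels recorded by whole-cell clamp in cockroach DUM neurons at 20–23°C. Toxin applied for 10 min via a perfusion needle. Peak IBa measured relative to control. For activation, steps from Vh -90 mV to +70 mV in 10-mV increments at 0.1 Hz. P-P/4 leak subtraction; n = 3.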

[4] = Reversible inhibition of Potassium channel Kv in Periplaneta americana (American cockroach) DUM neurons at 330 nM measured at holding potential -90 mV depolarized to +30 mV after 10 min by whole cell patch clamp assay relative to control
[5] = tested on: Mus musculus; test: Neurotoxicity against Mus musculus C57BL/6 (mouse) assessed as convulsion at 500 pmol, icv; type: toxicity, organism-based; conditions: in vivo, icv_or_intrathecal; method in brief: as §1
[6] = target: Voltage-dependent calcium channel alpha-1 subunit (Blattella germanica) (UniProt O18323); test: Inhibition of voltage-gated calcium channel Cav-mediated fast-transient current in Periplaneta americana (American cockroach) DUM neurons assessed as measured at holding potential -80 mV depolarized to +40 mV after 10 min by whole cell patch clamp assay in presence of CdCl2
Method in brief: (§3)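 BK(Ca) current in DUM neurons with 5 mM 4-AP in the bath. Toxin perfused for 10 min or to equilibrium; then 1 mM CdCl2 plus 30 nM ChTx added, and the residual current subtracted. 100-ms steps from Vh -80 mV to +30 mV, or to +40 mV in 10-mV increments for I–V. Peak (fast-transient) and 100-ms (late) amplitudes measured. IC50 from logistic fit; n = 3–6.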

[7] = target: Voltage-dependent calcium channel alpha-1 subunit (Blattella germanica) (UniProt O18323); test: (§4) Inhibition of voltage-gated calcium channel Cav-mediated late-sustained current in Periplaneta americana (American cockroach) DUM neurons assessed as effect on voltage-dependent activation at 25 nM measured at holding potential -80 mV in 10 mV increments depolarized to +40 mV after 10 min by whole cell patch clamp assay in presence of CdCl2
[8] = tested on: Mus musculus; test: Neurotoxicity against Mus musculus C57BL/6 (mouse) assessed as tonic paralysis at 500 pmol, icv; type: toxicity, organism-based; conditions: in vivo, icv_or_intrathecal; method in brief: as §1
[9] = Inhibition of transient A type potassium channel IK(A) in Periplaneta americana (American cockroach) DUM neurons at 330 nM measured at holding potential -90 mV depolarized to +30 mV after 10 min by whole cell patch clamp assay in presence of CdCl2 and ChTx
[10] = tested on: Mus musculus; test: Neurotoxicity against Mus musculus C57BL/6 (mouse) assessed as extension of toes at 500 pmol, icv; type: toxicity, organism-based; conditions: in vivo, icv_or_intrathecal; method in brief: as §1
[11] = tested on: Gryllus bimaculatus; test: Neurotoxicity against third-instar nymph stage of Gryllus bimaculatus (cricket) assessed as paralysis at 1.1 nmol/g measured within 5 min; type: functional, organism-based
[12] = target: Voltage-dependent calcium channel alpha-1 subunit (Blattella germanica) (UniProt O18323); test: Inhibition of high voltage activated Cav channel in Periplaneta americana (American cockroach) DUM neurons assessed as effect on voltage-dependent activation at 330 nM measured at holding potential -90 mV depolarized to +70 mV with 10 mV increments after 10 min by whole cell patch clamp assay; method in brief: as §2
[13] = tested on: Mus musculus; test: Neurotoxicity against Mus musculus C57BL/6 (mouse) assessed as respiratory paralysis at 500 pmol, icv; type: toxicity, organism-based; conditions: in vivo, icv_or_intrathecal; method in brief: as §1
[14] = tested on: Gryllus bimaculatus; test: Neurotoxicity against third-instar nymph stage of Gryllus bimaculatus (cricket) assessed as mortality at 1.1 nmol/g measured at 15 min; type: functional, organism-based
[15] = Inhibition of transient A type potassium channel IK(A) in Periplaneta americana (American cockroach) DUM neurons assessed as effect on voltage-dependent activation at 330 nM measured at holding potential -90 mV depolarized to +40 mV with 100 ms increments after 10 min by whole cell patch clamp …
[16] = target: Voltage-dependent calcium channel alpha-1 subunit (Blattella germanica) (UniProt O18323); test: as §4, with “fast-transient” for “late-sustained”; method in brief: as §3
[17] = tested on: Mus musculus; test: Neurotoxicity against Mus musculus C57BL/6 (mouse) assessed as tonic paralysis at 500 pmol, icv measured after 4 hr; type: toxicity, organism-based; conditions: in vivo, icv_or_intrathecal
[18] = tested on: Mus musculus; test: Neurotoxicity against Mus musculus C57BL/6 (mouse) assessed as cyanosis at 500 pmol, icv measured after 4 hr; type: toxicity, organism-based; conditions: in vivo, icv_or_intrathecal
[19] = tested on: Mus musculus; test: Neurotoxicity against Mus musculus C57BL/6 (mouse) assessed as ataxia at 500 pmol, icv; type: toxicity, organism-based; conditions: in vivo, icv_or_intrathecal; method in brief: as §1
[20] = tested on: Mus musculus; test: Neurotoxicity against Mus musculus C57BL/6 (mouse) assessed as cyanosis at 500 pmol, icv; type: toxicity, organism-based; conditions: in vivo, icv_or_intrathecal; method in brief: as §1
[21] = target: Voltage-dependent calcium channel alpha-1 subunit (Blattella germanica) (UniProt O18323); test: Inhibition of voltage-gated calcium channel Cav-mediated late-sustained current in Periplaneta americana (American cockroach) DUM neurons assessed as measured at holding potential -80 mV depolarized to +40 mV after 10 min by whole cell patch clamp assay in presence of CdCl2; method in brief: as §3
[22] = tested on: Mus musculus; test: Neurotoxicity against Mus musculus C57BL/6 (mouse) assessed as tail erection at 500 pmol, icv; type: toxicity, organism-based; conditions: in vivo, icv_or_intrathecal; method in brief: as §1
[23] = Inhibition of delayed rectifier potassium channel IK(DR) in Periplaneta americana (American cockroach) DUM neurons assessed as effect on voltage-dependent activation at 330 nM measured at holding potential -90 mV depolarized to +40 mV with 100 ms increments after 10 min by whole cell voltage clamp …
[24] = Inhibition of delayed rectifier potassium channel IK(DR) in Periplaneta americana (American cockroach) DUM neurons at 330 nM measured at holding potential -90 mV depolarized to +30 mV after 10 min by whole cell voltage clamp assay in presence of CdCl2 and ChTx relative to control
[25] = target: Voltage-gated sodium channel Nav1 alpha subunit (Periplaneta americana) (UniProt D0E0C1); conditions: 300 nM

Sequence of Voltage-dependent calcium channel alpha-1 subunit (Blattella germanica) (O18323 as listed by the source): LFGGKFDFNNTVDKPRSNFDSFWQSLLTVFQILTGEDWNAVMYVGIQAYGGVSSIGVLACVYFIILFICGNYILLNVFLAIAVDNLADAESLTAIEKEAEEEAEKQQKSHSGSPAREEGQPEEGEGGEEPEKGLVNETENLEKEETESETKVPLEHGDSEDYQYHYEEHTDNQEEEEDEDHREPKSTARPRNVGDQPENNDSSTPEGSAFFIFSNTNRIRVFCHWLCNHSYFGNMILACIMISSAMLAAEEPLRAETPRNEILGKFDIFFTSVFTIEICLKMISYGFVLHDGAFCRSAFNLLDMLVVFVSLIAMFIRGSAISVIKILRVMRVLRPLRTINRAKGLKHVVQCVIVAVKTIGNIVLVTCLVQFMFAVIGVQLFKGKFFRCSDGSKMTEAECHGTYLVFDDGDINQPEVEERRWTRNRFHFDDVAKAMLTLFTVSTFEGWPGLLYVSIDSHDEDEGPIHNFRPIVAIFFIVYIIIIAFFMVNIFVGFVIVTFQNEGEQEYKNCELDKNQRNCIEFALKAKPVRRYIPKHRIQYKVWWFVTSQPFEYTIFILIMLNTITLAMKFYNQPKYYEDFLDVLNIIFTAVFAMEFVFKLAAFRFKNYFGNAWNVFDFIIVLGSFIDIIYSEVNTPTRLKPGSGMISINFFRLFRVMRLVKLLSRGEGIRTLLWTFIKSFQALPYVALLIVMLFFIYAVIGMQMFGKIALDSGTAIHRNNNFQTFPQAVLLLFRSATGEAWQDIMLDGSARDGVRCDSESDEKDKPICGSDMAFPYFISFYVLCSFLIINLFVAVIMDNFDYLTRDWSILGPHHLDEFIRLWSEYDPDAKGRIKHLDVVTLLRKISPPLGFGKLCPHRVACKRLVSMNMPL
Sequence of Voltage-gated sodium channel Nav1 alpha subunit (Periplaneta americana) (D0E0C1 as listed by the source): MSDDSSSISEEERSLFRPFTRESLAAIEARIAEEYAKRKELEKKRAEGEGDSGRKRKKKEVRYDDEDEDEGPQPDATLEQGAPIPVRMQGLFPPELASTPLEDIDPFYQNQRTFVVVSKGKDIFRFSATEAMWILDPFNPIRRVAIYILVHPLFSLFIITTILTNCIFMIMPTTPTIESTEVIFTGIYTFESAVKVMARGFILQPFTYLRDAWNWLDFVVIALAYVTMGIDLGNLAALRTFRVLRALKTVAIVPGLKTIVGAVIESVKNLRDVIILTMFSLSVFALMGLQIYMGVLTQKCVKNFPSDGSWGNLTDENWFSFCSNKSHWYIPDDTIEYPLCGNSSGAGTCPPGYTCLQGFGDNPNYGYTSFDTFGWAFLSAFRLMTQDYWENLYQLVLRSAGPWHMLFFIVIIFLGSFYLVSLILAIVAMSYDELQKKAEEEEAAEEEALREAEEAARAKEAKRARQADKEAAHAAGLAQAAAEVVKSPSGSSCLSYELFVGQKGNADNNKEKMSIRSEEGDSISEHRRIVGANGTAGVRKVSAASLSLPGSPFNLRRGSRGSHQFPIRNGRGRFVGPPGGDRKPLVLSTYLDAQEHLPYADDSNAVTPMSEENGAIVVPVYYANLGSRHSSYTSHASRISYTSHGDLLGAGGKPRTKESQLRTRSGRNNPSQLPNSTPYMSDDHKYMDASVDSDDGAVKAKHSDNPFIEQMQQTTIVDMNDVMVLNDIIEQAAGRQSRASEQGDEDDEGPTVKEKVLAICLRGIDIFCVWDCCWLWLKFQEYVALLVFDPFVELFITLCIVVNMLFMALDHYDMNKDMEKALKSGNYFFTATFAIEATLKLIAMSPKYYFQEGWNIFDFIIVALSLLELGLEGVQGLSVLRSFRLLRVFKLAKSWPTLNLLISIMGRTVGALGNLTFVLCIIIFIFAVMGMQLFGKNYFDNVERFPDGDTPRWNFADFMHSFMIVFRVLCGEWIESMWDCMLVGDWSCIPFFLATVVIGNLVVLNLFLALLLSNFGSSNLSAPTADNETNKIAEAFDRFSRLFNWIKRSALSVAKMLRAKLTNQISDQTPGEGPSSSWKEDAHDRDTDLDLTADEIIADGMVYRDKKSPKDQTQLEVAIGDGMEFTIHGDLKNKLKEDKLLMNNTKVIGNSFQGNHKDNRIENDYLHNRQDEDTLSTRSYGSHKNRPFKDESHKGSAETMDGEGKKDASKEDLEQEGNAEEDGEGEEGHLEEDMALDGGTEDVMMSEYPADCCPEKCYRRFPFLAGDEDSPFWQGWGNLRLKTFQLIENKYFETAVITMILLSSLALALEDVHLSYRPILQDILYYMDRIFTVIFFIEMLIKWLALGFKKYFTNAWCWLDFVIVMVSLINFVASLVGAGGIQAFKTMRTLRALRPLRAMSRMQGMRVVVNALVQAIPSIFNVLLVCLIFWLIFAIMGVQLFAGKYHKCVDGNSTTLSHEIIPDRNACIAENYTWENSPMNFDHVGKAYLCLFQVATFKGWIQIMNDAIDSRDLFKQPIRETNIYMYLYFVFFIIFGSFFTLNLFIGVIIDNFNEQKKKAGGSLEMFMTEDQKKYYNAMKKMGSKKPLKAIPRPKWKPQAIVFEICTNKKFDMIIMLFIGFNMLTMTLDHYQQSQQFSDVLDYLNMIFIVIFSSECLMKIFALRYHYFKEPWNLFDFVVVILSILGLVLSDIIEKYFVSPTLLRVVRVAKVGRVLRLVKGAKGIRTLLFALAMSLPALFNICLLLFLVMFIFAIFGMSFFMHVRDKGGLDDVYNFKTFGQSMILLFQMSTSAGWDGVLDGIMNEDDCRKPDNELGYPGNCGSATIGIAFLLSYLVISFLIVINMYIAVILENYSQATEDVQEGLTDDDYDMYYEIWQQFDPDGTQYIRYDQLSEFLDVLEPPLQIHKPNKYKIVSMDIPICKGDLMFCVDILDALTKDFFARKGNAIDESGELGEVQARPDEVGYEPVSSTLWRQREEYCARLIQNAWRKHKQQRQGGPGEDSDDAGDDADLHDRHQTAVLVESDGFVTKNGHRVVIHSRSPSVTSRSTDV

With `CSCC[C@@H]1NC(=O)[C@H](CCCCN)NC(=O)[C@H](Cc2ccccc2)NC(=O)[C@H](CCC(N)=O)NC(=O)[C@@H](NC(=O)[C@@H](N)Cc2ccc(O)cc2)CSSC[C@@H]2NC(=O)[C@@H]3CSSC[C@@H](C(=O)N[C@@H](CCCCN)C(=O)N[C@@H](CC(C)C)C(=O)N[C@@H](CC(N)=O)C(=O)N[C@@H](CC(C)C)C(=O)O)NC(=O)[C@H](Cc4c[nH]c5ccccc45)NC(=O)[C@H](CC(C)C)NC(=O)[C@H](CCCNC(=N)N)NC(=O)[C@H](CSSC[C@H](NC(=O)[C@H]([C@@H](C)O)NC(=O)[C@H](Cc4c[nH]c5ccccc45)NC1=O)C(=O)N[C@@H](CC(=O)O)C(=O)N[C@@H](CO)C(=O)N[C@@H](CCC(=O)O)C(=O)N[C@@H](CCCNC(=N)N)C(=O)N[C@@H](CCCCN)C(=O)N3)NC(=O)[C@H](C(C)C)NC(=O)[C@H](CCSC)NC(=O)[C@H](CC(=O)O)NC(=O)[C@H](CCC(=O)O)NC2=O` as the compound, how does the inhibition [1] read?
Its inhibition is “inactive”.

What about the Activity [2] of the same compound?
The Activity was “Toxic”.

What about the inhibition [3] of the same compound?
The inhibition was “inactive”.

What about the inhibition [4] of the same compound?
Its inhibition is “Active”.

What about the Activity [5] of the same compound?
Its Activity is “Toxic”.

And the inhibition [6]?
The inhibition was “Dose-dependent effect”.

And the inhibition [7]?
Its inhibition is “inactive”.

What about the Activity [8] of the same compound?
The Activity was “Toxic”.

And the inhibition [9]?
The inhibition was “inactive”.

And the Activity [10]?
Its Activity is “Toxic”.

What about the Activity [11] of the same compound?
Its Activity is “Active”.

What about the inhibition [12] of the same compound?
The inhibition was “inactive”.

What about the Activity [13] of the same compound?
Its Activity is “Toxic”.

What about the Activity [14] of the same compound?
The Activity was “Active”.

What about the inhibition [15] of the same compound?
The inhibition was “inactive”.

What about the inhibition [16] of the same compound?
The inhibition was “inactive”.

And the Activity [17]?
The Activity was “Non-toxic”.

And the Activity [18]?
The Activity was “Non-toxic”.

What about the Activity [19] of the same compound?
Its Activity is “Toxic”.

What about the Activity [20] of the same compound?
Its Activity is “Toxic”.

What about the inhibition [21] of the same compound?
The inhibition was “Dose-dependent effect”.

What about the Activity [22] of the same compound?
Its Activity is “Toxic”.

What about the inhibition [23] of the same compound?
Its inhibition is “inactive”.

And the inhibition [24]?
Its inhibition is “inactive”.

For `NC1=N[C@H](O)[C@H]2[C@H]3O[C@]4(O)O[C@@H]([C@@H](O)[C@@]2(N1)[C@@H]4O)[C@]3(O)CO`, which inhibition [25] is on record?
The inhibition was “Active”.
